In ChEMBL document CHEMBL2321707, “Synthesis, SAR study, and biological evaluation of a series of piperazine ureas as fatty acid amide hydrolase (FAAH) inhibitors” (Bioorg Med Chem, 2013):

Assay: Drug level in rat brain at 0.1 mg, iv at 1 hr
Assay type: ADME, organism-based
Details: read-out: Drug uptake
Summary of the method: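 Rats given 0.1 mg/kg i.v.; brain homogenized 1 h after dosing and compound concentration measured in tissue.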

Row | Structure (SMILES) | concentration at 1 h
1 | Cc1noc(NC(=O)N2CCN(c3nc(-c4ccc(F)cc4)ns3)CC2)c1C | 17 ng/g
2 | Cc1noc(NC(=O)N2CCN(c3nc(-c4ccc(F)cc4)cs3)CC2)c1C | 132 ng/g
3 | Cc1noc(NC(=O)N2CCN(c3nc(-c4ccccc4)ns3)CC2)c1C | 25 ng/g
4 | Cc1noc(NC(=O)N2CCN(c3nc(-c4ccccc4F)ns3)CC2)c1C | 4.6 ng/g
5 | Cc1noc(NC(=O)N2CCN(c3nc(-c4ccc(F)cc4F)cs3)CC2)c1C | 82 ng/g
6 | Cc1noc(NC(=O)N2CCN(c3nc(-c4ccccc4)cs3)CC2)c1C | 23 ng/g
7 | Cc1noc(NC(=O)N2CCN(c3nc(-c4ccccc4F)cs3)CC2)c1C | 103 ng/g
8 | Cc1noc(NC(=O)N2CCN(c3nc(-c4cccc(F)c4)cs3)CC2)c1C | 101 ng/g
9 | Cc1noc(NC(=O)N2CCN(c3nc(-c4cccc(F)c4)ns3)CC2)c1C | 12 ng/g

Assay: Bioavailability in rat
Assay type: ADME, organism-based
Details: in vivo
Summary of the method: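 Rat cassette dosing, 1 mg/kg po.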

Row | Structure (SMILES) | bioavailability
10 | O=C(Nc1noc2ccccc12)N1CCN(c2nc(-c3ccccc3)ns2)CC1 | 5%
